# Reference: ChEMBL document CHEMBL2311435, “Development of 18F-labeled picolinamide probes for PET imaging of malignant melanoma” (J Med Chem, 2013)
# What was measured:
# Brain [1] = assay: Biodistribution in brain of C57BL/6 mouse xenografted with mouse B16F10 cells at 3.7 MBq, iv after 1 hr by gamma-scintillation counting analysis; type: ADME, organism-based, B16-F10; conditions: in vivo
# Outline: (§1)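 1.0 × 10^6 B16F10 cells in PBS injected subcutaneously into the right shoulder of C57BL/6 mice, grown to 0.5 cm (~10 day). Tail-vein injection of about 3.7 MBq (100 μCi) 18F probe in PBS (0.1 M, pH 7.4). Killed at 1.0 or 2.0 h p.i. (n = 4 per group). Tissues excised, weighed and gamma-counted; uptake expressed as %ID/g, mean ± SD.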
# Mus musculus [2] = assay: Biodistribution in tumor of C57BL/6 mouse xenografted with mouse B16F10 cells at 3.7 MBq, iv after 2 hrs by gamma-scintillation counting analysis; type: ADME, organism-based, Neoplasm, B16-F10; conditions: in vivo; outline: as §1
# Stomach [3] = assay: Biodistribution in stomach of C57BL/6 mouse xenografted with mouse B16F10 cells at 3.7 MBq, iv after 1 hr by gamma-scintillation counting analysis; type: ADME, organism-based, B16-F10; conditions: in vivo; outline: as §1
# Mus musculus [4] = assay: Biodistribution in lungs of C57BL/6 mouse xenografted with mouse B16F10 cells at 3.7 MBq, iv after 2 hrs by gamma-scintillation counting analysis; type: ADME, organism-based, Lung, B16-F10; conditions: in vivo; outline: as §1
# Nucleic Acid [5] = assay: Ratio of drug uptake in tumor to lungs of C57BL/6 mouse xenografted with mouse B16F10 cells at 3.7 MBq, iv after 1 hr by gamma-scintillation counting analysis; type: ADME, organism-based, B16-F10; conditions: in vivo
# Outline: (§2)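 Same subcutaneous B16F10 model and tail-vein dose of about 3.7 MBq (100 μCi), n = 4 per group. Dissection at 1 or 2 h p.i. Gamma-counter %ID/g of tumor divided by that of blood, lung, liver or muscle, given as mean ± SD.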
# Intestine [6] = assay: Biodistribution in intestine of C57BL/6 mouse xenografted with mouse B16F10 cells at 3.7 MBq, iv after 2 hrs by gamma-scintillation counting analysis; type: ADME, organism-based, B16-F10; conditions: in vivo; outline: as §1
# Pancreas [7] = assay: Biodistribution in pancreas of C57BL/6 mouse xenografted with mouse B16F10 cells at 3.7 MBq, iv after 2 hrs by gamma-scintillation counting analysis; type: ADME, organism-based, B16-F10; conditions: in vivo; outline: as §1
# [8] = Drug uptake in tumor of C57BL/6 mouse xenografted with mouse B16F10 cells at 3.7 MBq, iv after 0.5 hrs by PET imaging analysis; type: ADME, organism-based, Neoplasm, B16-F10; conditions: in vivo
# Outline: (§3)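 Static small-animal PET at 0.5, 1 and 2 h after tail-vein injection of ~3.7 MBq (100 μCi) into B16F10-bearing C57BL/6 mice (n = 4 per probe). Isoflurane anesthesia, 5% induction and 2% maintenance in O2. Decay-corrected images. ROI-derived %ID/g assumes 1 g/ml density, without attenuation correction. Mean ± SD.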
# Spleen [9] = assay: Biodistribution in spleen of C57BL/6 mouse xenografted with mouse B16F10 cells at 3.7 MBq, iv after 2 hrs by gamma-scintillation counting analysis; type: ADME, organism-based, B16-F10; conditions: in vivo; outline: as §1
# Mus musculus [10] = assay: Biodistribution in lungs of C57BL/6 mouse xenografted with mouse B16F10 cells at 3.7 MBq, iv after 1 hr by gamma-scintillation counting analysis; type: ADME, organism-based, Lung, B16-F10; conditions: in vivo; outline: as §1
# Pancreas [11] = assay: Biodistribution in pancreas of C57BL/6 mouse xenografted with mouse B16F10 cells at 3.7 MBq, iv after 1 hr by gamma-scintillation counting analysis; type: ADME, organism-based, B16-F10; conditions: in vivo; outline: as §1
# Heart [12] = assay: Biodistribution in heart of C57BL/6 mouse xenografted with mouse B16F10 cells at 3.7 MBq, iv after 1 hr by gamma-scintillation counting analysis; type: ADME, organism-based, B16-F10; conditions: in vivo; outline: as §1
# Spleen [13] = assay: Biodistribution in spleen of C57BL/6 mouse xenografted with mouse B16F10 cells at 3.7 MBq, iv after 1 hr by gamma-scintillation counting analysis; type: ADME, organism-based, B16-F10; conditions: in vivo; outline: as §1
# Kidney [14] = assay: Biodistribution in kidney of C57BL/6 mouse xenografted with mouse B16F10 cells at 3.7 MBq, iv after 1 hr by gamma-scintillation counting analysis; type: ADME, organism-based, B16-F10; conditions: in vivo; outline: as §1
# Nucleic Acid [15] = assay: Ratio of drug uptake in tumor to muscle of C57BL/6 mouse xenografted with mouse B16F10 cells at 3.7 MBq, iv after 1 hr by gamma-scintillation counting analysis; type: ADME, organism-based, B16-F10; conditions: in vivo; outline: as §2
# Muscle tissue [16] = assay: Biodistribution in muscle of C57BL/6 mouse xenografted with mouse B16F10 cells at 3.7 MBq, iv after 2 hrs by gamma-scintillation counting analysis; type: ADME, organism-based, B16-F10; conditions: in vivo; outline: as §1
# Stomach [17] = assay: Biodistribution in stomach of C57BL/6 mouse xenografted with mouse B16F10 cells at 3.7 MBq, iv after 2 hrs by gamma-scintillation counting analysis; type: ADME, organism-based, B16-F10; conditions: in vivo; outline: as §1
# Brain [18] = assay: Biodistribution in brain of C57BL/6 mouse xenografted with mouse B16F10 cells at 3.7 MBq, iv after 2 hrs by gamma-scintillation counting analysis; type: ADME, organism-based, B16-F10; conditions: in vivo; outline: as §1
# [19] = Drug uptake in tumor of C57BL/6 mouse xenografted with mouse B16F10 cells at 3.7 MBq, iv after 2 hrs by PET imaging analysis; type: ADME, organism-based, Neoplasm, B16-F10; conditions: in vivo; outline: as §3
# Intestine [20] = assay: Biodistribution in intestine of C57BL/6 mouse xenografted with mouse B16F10 cells at 3.7 MBq, iv after 1 hr by gamma-scintillation counting analysis; type: ADME, organism-based, B16-F10; conditions: in vivo; outline: as §1
# Nucleic Acid [21] = assay: Ratio of drug uptake in tumor to lungs of C57BL/6 mouse xenografted with mouse B16F10 cells at 3.7 MBq, iv after 2 hrs by gamma-scintillation counting analysis; type: ADME, organism-based, B16-F10; conditions: in vivo; outline: as §2
# Liver [22] = assay: Biodistribution in liver of C57BL/6 mouse xenografted with mouse B16F10 cells at 3.7 MBq, iv after 2 hrs by gamma-scintillation counting analysis; type: ADME, organism-based, B16-F10; conditions: in vivo; outline: as §1
# [23] = Drug uptake in tumor of C57BL/6 mouse xenografted with mouse B16F10 cells at 3.7 MBq, iv after 1 hr by PET imaging analysis; type: ADME, organism-based, Neoplasm, B16-F10; conditions: in vivo; outline: as §3
# Nucleic Acid [24] = assay: Ratio of drug uptake in tumor to blood of C57BL/6 mouse xenografted with mouse B16F10 cells at 3.7 MBq, iv after 2 hrs by gamma-scintillation counting analysis; type: ADME, organism-based, B16-F10; conditions: tumour; outline: as §2
# Bone [25] = assay: Biodistribution in bone of C57BL/6 mouse xenografted with mouse B16F10 cells at 3.7 MBq, iv after 1 hr by gamma-scintillation counting analysis; type: ADME, organism-based, Bone element, B16-F10; conditions: in vivo; outline: as §1
# Nucleic Acid [26] = assay: Ratio of drug uptake in tumor to liver of C57BL/6 mouse xenografted with mouse B16F10 cells at 3.7 MBq, iv after 1 hr by gamma-scintillation counting analysis; type: ADME, organism-based, B16-F10; conditions: in vivo; outline: as §2
# Heart [27] = assay: Biodistribution in heart of C57BL/6 mouse xenografted with mouse B16F10 cells at 3.7 MBq, iv after 2 hrs by gamma-scintillation counting analysis; type: ADME, organism-based, B16-F10; conditions: in vivo; outline: as §1
# Liver [28] = assay: Biodistribution in liver of C57BL/6 mouse xenografted with mouse B16F10 cells at 3.7 MBq, iv after 1 hr by gamma-scintillation counting analysis; type: ADME, organism-based, B16-F10; conditions: in vivo; outline: as §1
# Blood [29] = assay: Biodistribution in blood of C57BL/6 mouse xenografted with mouse B16F10 cells at 3.7 MBq, iv after 2 hrs by gamma-scintillation counting analysis; type: ADME, organism-based, B16-F10; conditions: in vivo; outline: as §1
# Mus musculus [30] = assay: Biodistribution in eye of C57BL/6 mouse xenografted with mouse B16F10 cells at 3.7 MBq, iv after 1 hr by gamma-scintillation counting analysis; type: ADME, organism-based, B16-F10; conditions: in vivo; outline: as §1
# Nucleic Acid [31] = assay: Ratio of drug uptake in tumor to muscle of C57BL/6 mouse xenografted with mouse B16F10 cells at 3.7 MBq, iv after 2 hrs by gamma-scintillation counting analysis; type: ADME, organism-based, B16-F10; conditions: in vivo; outline: as §2
# Mus musculus [32] = assay: Biodistribution in tumor of C57BL/6 mouse xenografted with mouse B16F10 cells at 3.7 MBq, iv after 1 hr by gamma-scintillation counting analysis; type: ADME, organism-based, Neoplasm, B16-F10; conditions: in vivo; outline: as §1
# Mus musculus [33] = assay: Biodistribution in eye of C57BL/6 mouse xenografted with mouse B16F10 cells at 3.7 MBq, iv after 2 hrs by gamma-scintillation counting analysis; type: ADME, organism-based, B16-F10; conditions: in vivo; outline: as §1
# Nucleic Acid [34] = assay: Ratio of drug uptake in tumor to blood of C57BL/6 mouse xenografted with mouse B16F10 cells at 3.7 MBq, iv after 1 hr by gamma-scintillation counting analysis; type: ADME, organism-based, B16-F10; conditions: tumour; outline: as §2
# Zone of skin [35] = assay: Biodistribution in skin of C57BL/6 mouse xenografted with mouse B16F10 cells at 3.7 MBq, iv after 2 hrs by gamma-scintillation counting analysis; type: ADME, organism-based, B16-F10; conditions: in vivo; outline: as §1
# Nucleic Acid [36] = assay: Ratio of drug uptake in tumor to liver of C57BL/6 mouse xenografted with mouse B16F10 cells at 3.7 MBq, iv after 2 hrs by gamma-scintillation counting analysis; type: ADME, organism-based, B16-F10; conditions: in vivo; outline: as §2
# Kidney [37] = assay: Biodistribution in kidney of C57BL/6 mouse xenografted with mouse B16F10 cells at 3.7 MBq, iv after 2 hrs by gamma-scintillation counting analysis; type: ADME, organism-based, B16-F10; conditions: in vivo; outline: as §1
# Bone [38] = assay: Biodistribution in bone of C57BL/6 mouse xenografted with mouse B16F10 cells at 3.7 MBq, iv after 2 hrs by gamma-scintillation counting analysis; type: ADME, organism-based, Bone element, B16-F10; conditions: in vivo; outline: as §1
# Blood [39] = assay: Biodistribution in blood of C57BL/6 mouse xenografted with mouse B16F10 cells at 3.7 MBq, iv after 1 hr by gamma-scintillation counting analysis; type: ADME, organism-based, B16-F10; conditions: in vivo; outline: as §1
# Zone of skin [40] = assay: Biodistribution in skin of C57BL/6 mouse xenografted with mouse B16F10 cells at 3.7 MBq, iv after 1 hr by gamma-scintillation counting analysis; type: ADME, organism-based, B16-F10; conditions: in vivo; outline: as §1
# Muscle tissue [41] = assay: Biodistribution in muscle of C57BL/6 mouse xenografted with mouse B16F10 cells at 3.7 MBq, iv after 1 hr by gamma-scintillation counting analysis; type: ADME, organism-based, B16-F10; conditions: in vivo; outline: as §1
compound,measurement,setting,value
CCN(CC)CCNC(=O)c1ccc([18F])nc1,Drug uptake,Brain [1],1.56 % ID/g
same,Drug uptake,Mus musculus [2],9.29 % ID/g
same,Drug uptake,Stomach [3],5.03 % ID/g
same,Drug uptake,Mus musculus [4],0.92 % ID/g
same,Ratio,Nucleic Acid [5],6.23
same,Drug uptake,Intestine [6],0.89 % ID/g
same,Drug uptake,Pancreas [7],0.71 % ID/g
same,Drug uptake,[8],7.54 % ID/g
same,Drug uptake,Spleen [9],0.56 % ID/g
same,Drug uptake,Mus musculus [10],1.52 % ID/g
same,Drug uptake,Pancreas [11],3.58 % ID/g
same,Drug uptake,Heart [12],1.54 % ID/g
same,Drug uptake,Spleen [13],2.88 % ID/g
same,Drug uptake,Kidney [14],5.63 % ID/g
same,Ratio,Nucleic Acid [15],11.24
same,Drug uptake,Muscle tissue [16],0.52 % ID/g
same,Drug uptake,Stomach [17],2.27 % ID/g
same,Drug uptake,Brain [18],0.41 % ID/g
same,Drug uptake,[19],8.47 % ID/g
same,Drug uptake,Intestine [20],3.46 % ID/g
same,Ratio,Nucleic Acid [21],10.49
same,Drug uptake,Liver [22],1.07 % ID/g
same,Drug uptake,[23],7.94 % ID/g
same,Ratio,Nucleic Acid [24],39.2
same,Drug uptake,Bone [25],3.48 % ID/g
same,Ratio,Nucleic Acid [26],2.24
same,Drug uptake,Heart [27],0.4 % ID/g
same,Drug uptake,Liver [28],4.47 % ID/g
same,Drug uptake,Blood [29],0.2 % ID/g
same,Drug uptake,Mus musculus [30],34 % ID/g
same,Ratio,Nucleic Acid [31],15.22
same,Drug uptake,Mus musculus [32],9.54 % ID/g
same,Drug uptake,Mus musculus [33],32.23 % ID/g
same,Ratio,Nucleic Acid [34],20.44
same,Drug uptake,Zone of skin [35],0.71 % ID/g
same,Ratio,Nucleic Acid [36],7.26
same,Drug uptake,Kidney [37],1.2 % ID/g
same,Drug uptake,Bone [38],2.12 % ID/g
same,Drug uptake,Blood [39],0.46 % ID/g
same,Drug uptake,Zone of skin [40],2.37 % ID/g
same,Drug uptake,Muscle tissue [41],1.11 % ID/g
